From article PMC7312786 (Biochemistry, 2018)
Like-named read-outs stand apart in the source and are kept apart here.

Experiments:
[1] = test system: pol binding to DNA; conditions: cited from earlier work
[2] = target: T1, hpol η (Homo sapiens, UniProt Q9Y253); conditions: cited from earlier work
T1 sequence (Q9Y253 1-437): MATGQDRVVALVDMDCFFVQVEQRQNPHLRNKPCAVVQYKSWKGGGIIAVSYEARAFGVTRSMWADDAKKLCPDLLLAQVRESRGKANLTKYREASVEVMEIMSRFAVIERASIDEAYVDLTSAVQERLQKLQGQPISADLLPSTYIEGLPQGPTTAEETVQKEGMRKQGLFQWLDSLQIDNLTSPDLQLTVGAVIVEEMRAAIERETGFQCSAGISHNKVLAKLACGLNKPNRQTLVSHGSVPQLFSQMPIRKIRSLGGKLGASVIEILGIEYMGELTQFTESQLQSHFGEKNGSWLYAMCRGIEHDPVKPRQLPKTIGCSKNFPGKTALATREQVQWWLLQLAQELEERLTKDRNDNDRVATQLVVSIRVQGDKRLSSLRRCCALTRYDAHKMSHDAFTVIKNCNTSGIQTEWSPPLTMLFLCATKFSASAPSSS

[3] = test system: hpol η-deficient HAP-1 cells; assay: Cell viability; type: cell-based, human
In short: (§1)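 HAP-1 parental or CRISPR hpol η-null cells in IMDM with 10% FBS and 1% antibiotic/antimycotic, passage 8–10, seeded 5000 cells/well. Next day: CDDP 0–100 μM alone or with 0.1 or 1 μM test compound, 48 h. Cells washed twice in DPBS, then 2 μM Calcein-AM for 30 min at 25 °C; fluorescence ex 490/em 520 nm. Viability as % of untreated. […] Combination index by Chou–Talalay.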

[4] = test system: HAP-1 cells (hpol η-proficient, parental); assay: Cell viability; type: cell-based, human; conditions: read-out: EC50 of CDDP, cell viability, parental HAP-1
In short: as §1

[5] = test system: γH2AX in hpol η-deficient HAP-1 cells; assay: γH2AX immunoblotting, hpol η-deficient HAP-1 cells; type: cell-based, human; conditions: CDDP (0.5 μM)
In short: (§2)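 HAP-1 cells treated with DMSO or 0.5 μM CDDP combined with 0.1 or 1 μM test compound. Pellets lysed at 4 °C in HEPES pH 7.5/Triton X-100 buffer with phosphatase and protease inhibitors. 30–40 μg protein run on 4–20% SDS-PAGE, transferred to nitrocellulose. Probed with anti-γH2AX (S139) 1:1500 and HRP anti-rabbit 1:4000; β-actin loading control; chemiluminescence. Bands normalized to β-actin, relative to DMSO; three biological replicates; t test.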

[6] = test system: γH2AX in hpol η-proficient HAP-1 cells; assay: γH2AX immunoblotting, hpol η-proficient HAP-1 cells; type: cell-based, human; conditions: CDDP alone (0.5 μM)
In short: as §2

Compound: CCOc1nc2cccc(C(=O)OC(C)OC(=O)OC3CCCCC3)c2n1Cc1ccc(-c2ccccc2-c2nnn[nH]2)cc1 (stereo not shown) [candesartan cilexetil]
- Impact on pol binding to DNA [1]: negligible impact

Compound: O=C1NC(=S)NC(=O)C1=Cc1cn(C(=O)c2ccccc2Br)c2ccc(Cl)cc12 [PNR-3-51, 5-((1-(2-bromobenzoyl)-5-chloro-1H-indol-3-yl)methylene)-2-thioxodihydropyrimidine-4,6(1H,5H)-dione]
- Specificity for hpol η over other pols ([2]; over other TLS and DNA repair pols): less than 2 fold
- IC50 ([2]; read-out: IC50 against hpol η, previous publication): ~30 µM

Compound: N.N.[Cl][Pt][Cl] [CDDP, cis-diamminedichloroplatinum(II), reference compound]
- Reduction of CDDP EC50 by loss of hpol η ([3]; hpol η-deficient versus parental HAP-1): ~ 3 fold
- EC50 ([3]; read-out: EC50 of CDDP, cell viability, hpol η-deficient HAP-1, CDDP alone): 0.1 µM
- EC50 ([4]; CDDP + 0.1 μM PNR-7-02): 0.14 µM
- EC50 ([4]; CDDP + 1 μM PNR-7-02): 0.12 µM
- Increase of μH2AX [5]: ~ 5 fold
- Amount of μH2AX [6]: did not change substantially

Compound: CC(C)c1ccc2c(c1)c(SC(C)(C)C)c(CC(C)(C)C(=O)O)n2Cc1ccc(Cl)cc1 [MK-886]
- Impact on pol binding to DNA [1]: negligible impact
